Compound activity deposited in PubChem BioAssay by ICCB-Longwood Screening Facility, Harvard Medical School.
Ab BasE inh: BasE siderophore enzyme inhibitors, primary screen, biochemical, Acinetobacter baumannii ATCC 17978, fluorescence polarization | purified BasE, fluorescence polarization binding displacement | inhibition, % (test concentration not listed) | actives 0.1% (n = 84,000) | AID 485350, 2010; in the data active = inhibition above about 25%, passing the limit was not always enough;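 also: 0% = negative plate control signal and 100% = positive plate control signal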
KSHV LANA nucl: inhibitors of KSHV LANA-nucleosome binding, primary screen, biochemical, fluorescence polarization, FITC-LANA1-23, chicken nucleosomes; AID 720717, 2013; actives 0.3% (n = 51,000); z-score (test concentration not listed); FITC-LANA1-23 / chicken nucleosome fluorescence polarization; hits give low values;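 active = both repeat wells score below -2 in polarization z-score versus plate sample wells, excluding overly bright wells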
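Assay system: FITC-LANA peptide and chicken nucleosomes; input: 240 nM purified chicken nucleosomes (480 nM peptide binding sites), final; also added: 50 nM FITC-LANA1-23 probe; medium: TEN-BT buffer, pH 7.5; doses: pin-transferred compound, 100 nL; times: 10–45 min, room temperature; technique: fluorescence polarization; replication: duplicates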
Active calls of the source: *; ! = a repeat was not active. The full list was thinned out, with hits kept by preference.

What do the screens show for `C1CCCN(c2nc3nonc3nc2N2CCCCCC2)CC1`?
Ab BasE inh: 0; KSHV LANA nucl: -0.2

What do the screens show for `N#CC(C(=O)Nc1ccccc1)=C1Nc2ccccc2N1`?
Ab BasE inh: 31*

How did NC(=O)c1ccccc1OCc1cc2c(cc1Br)OCO2 do in these assays?
Ab BasE inh: -1

How did O=C(NCc1ccc2c(c1)OCO2)c1cc(=O)[nH]c2ccc(Br)cc12 do in these assays?
Ab BasE inh: 1; KSHV LANA nucl: 0.31

Results for N#CNC1=NC(c2ccccc2)C2=C(N1)/C(=C\c1ccccc1)CCC2 (stereo not given) ?
Ab BasE inh: 2

What do the screens show for `CCc1cccc2c(C(=O)Cn3nc(C)c(C)c(C#N)c3=O)c[nH]c12`?
Ab BasE inh: -4

Results for Cc1ccc(CCNC(=O)c2ccc3nc(-c4ccco4)c(-c4ccco4)nc3c2)cc1 ?
Ab BasE inh: 0; KSHV LANA nucl: -0.77

How did O=C1NC2(Cc3ccccc3C2)Nc2ccccc21 do in these assays?
Ab BasE inh: 2; KSHV LANA nucl: -2*

How did O=C1NC(c2ccc(F)cc2)(C(F)(F)F)C(=O)N1Cc1ccco1 (stereo not given) do in these assays?
Ab BasE inh: 2; KSHV LANA nucl: -0.98

How did CN(C)c1ccc2c(c1)S(=O)(=O)c1cc(N(C)C)ccc1C2=O do in these assays?
Ab BasE inh: 33; KSHV LANA nucl: -4*

Results for COCCNC(=O)c1cc(Br)cs1 ?
Ab BasE inh: 2; KSHV LANA nucl: 0.078

What do the screens show for `CN1c2ccccc2C(=O)/C(=N\Nc2ccccc2Cl)S1(=O)=O`?
Ab BasE inh: -1; KSHV LANA nucl: -2.4*

Results for CCOC(=O)c1ccc2nsnc2c1 ?
Ab BasE inh: 0; KSHV LANA nucl: 0.36

Results for CCCC1C2CN(Cc3ccccc3)CC=C2C(C#N)=C(N)C1(C#N)C#N (stereo not given) ?
Ab BasE inh: 23; KSHV LANA nucl: -4.6*

What do the screens show for `COc1cccc(NC(=O)CSc2ncccn2)c1`?
Ab BasE inh: 1; KSHV LANA nucl: -0.7

What do the screens show for `O=C(CCc1nc2ccccc2c(=O)[nH]1)Nc1ccc(F)cc1`?
Ab BasE inh: 14

Results for CN(C)c1ccc2nc3ccc(=[N+](C)C)cc-3sc2c1 ?
KSHV LANA nucl: -2.4*

What do the screens show for `COc1cc(/C=C/C(=O)OCC(=O)Nc2cccc(F)c2)ccc1O`?
Ab BasE inh: 1

Results for O=C(Nc1ccc(-n2cnnn2)cc1)C1(Cc2nc3ccccc3s2)CCCC1 ?
Ab BasE inh: -2

How did O=C(Nc1ccc2[nH]c(=O)[nH]c2c1)c1cc(-c2ccco2)nc2ccccc12 do in these assays?
Ab BasE inh: 4

What do the screens show for `Nc1ccc2nsnc2c1`?
Ab BasE inh: 26; KSHV LANA nucl: -3.1*

What do the screens show for `O=C(Nc1cccc(-c2nn[nH]n2)c1)c1cccc(C(F)(F)F)c1`?
Ab BasE inh: 0; KSHV LANA nucl: -0.21

What do the screens show for `COc1ccc(-c2cc(C(=O)N3CCOCC3)c3c(-c4ccc(Cl)cc4)[nH]nc3n2)cc1`?
Ab BasE inh: -6; KSHV LANA nucl: 1.9

What do the screens show for `Cc1cccn2c(=O)cc(CN3CCCC3c3ccc4c(c3)OCCO4)nc12` (stereo not given)?
Ab BasE inh: 1

Results for O=C(O)c1ccc(CN=C2NS(=O)(=O)c3ccccc32)cc1 ?
Ab BasE inh: -1

Results for Cn1c(-c2oc3nc(-c4ccccc4)cc(-c4ccco4)c3c2N)n[nH]c1=S ?
Ab BasE inh: 3; KSHV LANA nucl: -2.3*

Results for CC[C@@]1(O)C(=O)OCc2c1cc1n(c2=O)Cc2cc3c(CN(C)C)c(O)ccc3nc2-1 ?
Ab BasE inh: 15; KSHV LANA nucl: -9*!

What do the screens show for `CCN(CC)CCSc1nc2ccc(OC)cc2[nH]1`?
Ab BasE inh: 4; KSHV LANA nucl: 0.34

How did O=c1[nH]c(=O)c2nc3cc(C(F)(F)F)ccc3nc2[nH]1 do in these assays?
Ab BasE inh: 13; KSHV LANA nucl: -2.9*

How did Cc1cc2nc3c(=O)n(C)c(=O)[nH]c3nc2cc1N=CN(C)C do in these assays?
Ab BasE inh: 37; KSHV LANA nucl: -2.1*

How did COc1cccc(C(=O)N2CCN(c3ccccc3)CC2)c1 do in these assays?
Ab BasE inh: 3

What do the screens show for `COC(=O)c1cnn(-c2c(Cl)cccc2Cl)c1C=C(C#N)C#N`?
Ab BasE inh: 3; KSHV LANA nucl: -0.88

How did Cc1cc(C(=O)Cn2c(=O)/c(=C\c3ccsc3)s/c2=C\C(=O)C(C)(C)C)c(C)n1C do in these assays?
Ab BasE inh: 2

What do the screens show for `O=C(CSc1n[nH]c(=O)[nH]c1=O)Nc1ccc(Br)cc1Br`?
Ab BasE inh: -1

What do the screens show for `CC1CCN(S(=O)(=O)N2CCCC(C(=O)Nc3ccccc3C(=O)c3ccccc3)C2)CC1` (stereo not given)?
Ab BasE inh: 0; KSHV LANA nucl: -2.2*

What do the screens show for `CCOc1cc(/C=C/c2ccccc2OC)cc(=O)c2c(C)oc(C)c12`?
Ab BasE inh: 16

How did O=C(CCN1C(=O)/C(=C\c2ccco2)SC1=S)NN1CCOCC1 do in these assays?
Ab BasE inh: -1; KSHV LANA nucl: 2.3
